NF-kB expr up – raises NF-kB expression in human neuronal cells; NF-kB reporter expression; stronger effect = higher value; AID 1239; fold change at 12.5 µM; actives 1.6% (n = 190,000); in the data active means fold change above about 3.3
APP 5'UTR act – activates APP 5'UTR luciferase reporter | actives 1% (n = 190,000) | activation, % at 2 µM | SH-SY5Y APP 5'UTR luciferase reporter, luminescence; zero percent = DMSO vehicle wells;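 active means activation above a set limit, based on mean plus 3 SD of controls, cut at about 140% in these data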
STAT1 act – increases IFN-gamma driven STAT1 reporter signal | NIH 3T3 STAT1-luciferase reporter, luminescence; 100% = IFN-gamma alone, no compound | activation (% of control), % at 5.5 µM | actives 2.6% (n = 200,000);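 active means activation above the screen-wide mean activation plus 3 SD, cut at about 130% in these data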
STAT3 activator – activators of IL-6 induced STAT3 signaling | U3A cells, IL-6 STAT3-luciferase reporter, luminescence; 100% = signal with IL-6 EC80 alone | activation (% of control), % at 5.6 µM | actives 0.91% (n = 190,000) | AID 871;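 active means activation above the screen-wide mean of compound activation plus 3 SD, cut at about 130% in these data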
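Material: STAT3-luciferase reporter U3A cells. Controls: IL-6-treated wells, 100% activation. Read-out: % activation versus median of IL-6-stimulated wells. Probe or stimulus: IL-6 stimulus at 33 ng/mL final. Timing: compound 1 h, then IL-6 6 h at 37 °C. Signal: reporter luminescence signal.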
STAT3 inh – reduces IL-6 driven STAT3 reporter signal. U3A cells, IL-6 STAT3-luciferase reporter, luminescence; host cell line lacks STAT1. inhibition, % at 5.5 µM. actives 0.89% (n = 190,000). AID 862;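 active means inhibition above the mean inhibition across all screened compounds plus 3 SD, cut at about 44% in these data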
STAT1 inh – inhibitors of IFN-gamma induced STAT1 signaling; actives 0.35% (n = 200,000); inhibition, % at 5.5 µM; NIH 3T3 STAT1-luciferase reporter, luminescence;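 active means inhibition above a set limit, the mean inhibition across all tested compounds plus 3 SD, cut at about 34% in these data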
Of the large screens only hits and unclear results are named; the others gave an inactive call. A selection: hits, their analogues and other compounds. The true share with any hit is near 4.9%.

CCOc1ccc(NC(=O)c2cnccn2)cc1	APP 5'UTR act 149.6
Cc1ccc(S(=O)(=O)N(C)C)cc1NC(=O)CCc1c[nH]c2ccccc12	none
COCCn1c(C)cc(C(=O)COC(=O)c2ccc(Br)o2)c1C	APP 5'UTR act 268.0
O=C(NCC1OCCc2ccccc21)c1ccc(NC(=O)c2ccccc2Cl)cc1 (configuration not stated)	none
COCCCNC(=O)Cn1cc(C(C)=O)c2ccccc21	none
COc1cccc(-c2cc(C(=O)N3C(C)CCCC3C)no2)c1 (configuration not stated)	NF-kB expr up 3.3, STAT1 act 136
O=C(Nc1ccc2c(c1)OCO2)c1cc2nc(C3CC3)cc(C(F)(F)F)n2n1	none
CCCN(c1ccc(C(C)C)cc1)S(=O)(=O)c1c(C)noc1C	none
COc1ccc2[nH]c3ccccc3c2c1	none
COC(=O)c1sccc1NC(=O)c1ccccc1	none
Cc1cc(C)c2nc(NC(=O)c3cc(C)on3)sc2c1	none
CC(=O)Nc1nc(C2CC2)cc(-c2ccccc2)c1C#N	none
CSc1ncccc1C(=O)OCC(=O)c1cccc(Br)c1	none
Cc1cccc(-c2cc3nc4c(c(N5CCC6(CC5)OCCO6)n3n2)CCCC4)c1	none (no result: NF-kB expr up)
Cc1[nH]n(-c2ccccc2)c(=O)c1C=NC1CCCCC1	NF-kB expr up 6.1
Clc1ccc(/C=C/c2ncc3ccccn23)cc1	NF-kB expr up 3.7, STAT1 act 144
Cc1cc(C(=O)COC(=O)c2ccc(O)cc2)c(C)n1Cc1ccco1	NF-kB expr up 4.4, APP 5'UTR act 164, STAT1 act 149
Cc1ccc(C(=O)NCC(=O)O)o1	none
O=C(c1cc2ccccc2oc1=O)N1CCN(Cc2ccc3c(c2)OCO3)CC1	none
CCOc1ccccc1N(CC(=O)NCCSc1ccccc1)S(C)(=O)=O	none
Cc1ccc(-n2ncc3c(SCc4ccccn4)ncnc32)c(C)c1	STAT1 act 137
CCOC(=O)CCSc1nc(-c2ccc3c(c2)OCO3)cc(C(F)(F)F)c1C#N	none
O=C(NCCc1ccccc1)c1cc(-c2ccco2)on1	NF-kB expr up 5.8, STAT1 act 132
CCN(CC)C(=O)c1sc(NC(=O)c2ccoc2C)c(C(=O)OC)c1C	none
Cc1ccc(C(=O)Cn2cnc3ccccc3c2=O)cc1	STAT1 act 133
CC(C)(C)c1ccc(C(=O)CS(=O)(=O)c2ccccc2)cc1	APP 5'UTR act 140
CCC(=O)Nc1cccc(NC(=S)NC(=O)c2cccc(C)c2)c1	none
Cc1ccc2c(c1)C(=O)C(=O)N2CCOc1ccccc1	NF-kB expr up 3.6
Cc1ccccc1C(=O)Nc1ccc(C(=O)N/N=C/c2ccncc2)cc1	none
O=c1[nH]c(=O)c2nc(-c3ccc(Cl)cc3)cnc2[nH]1	none
CCCNC(=O)c1oc2ccc3c(c2c1C)C(=O)CC(C)(C)O3	NF-kB expr up 5.13, APP 5'UTR act 190.2, STAT1 act 144.9
CCCCCOC(=O)NCC(O)c1ccccc1 (configuration not stated)	STAT1 act 144
Cc1cc(CN(C)C(=O)c2cc(COc3ccc(F)cc3Cl)on2)n[nH]1	none
Cc1ccc2nc(N/N=C/c3ccco3)cc(C)c2c1	STAT1 act 138
c1ccc(-c2ccccc2-c2nc(-c3ccncc3)no2)cc1	none
Cc1ccccc1OCC(=O)Nc1ccc2c(c1)OCO2	none
Cc1cc2nc(-c3ccc(SCC(=O)Nc4ccc(S(=O)(=O)N5CCCC5)cc4)nc3)[nH]c2cc1C	APP 5'UTR act 153, STAT1 act 140
COc1ccccc1Oc1c(C)oc2c(CN(C)C)c(O)ccc2c1=O	none
O=C(Nc1ccccc1CC[N+](=O)[O-])N1CCN(c2ccccc2)CC1	none
Cc1[nH]ccc(=O)c1OC1OC(CO)C(O)C(O)C1O (configuration not stated)	none
CC(=O)c1cccc(NC(=O)c2cc(C(C)C)on2)c1	NF-kB expr up 3.85
Cc1ccc(C(=O)NNC(=O)c2cccc(S(=O)(=O)N3CCN(c4ccccc4)CC3)c2)cc1	none
O=C(Cn1ncc(N2CCCC2)c(Cl)c1=O)c1ccc(Cl)cc1	STAT1 act 135.6
CN1C2C=C3C(C#N)=C(N)C(C#N)(C#N)[C@@H](c4cccs4)C3C1CC2 (some centres not stated)	NF-kB expr up 4.4
Cc1nc2c(ccc3nc(NC(=O)C4CC4)sc32)s1	NF-kB expr up 4.7, STAT1 act 156, STAT3 activator 157
CC(C)CCNC(=O)c1ccc(-c2ccccc2)cc1	STAT1 act 132
C=CCn1c(SCC(=O)Nc2ccc(-c3nc4ccc(C)cc4s3)cc2)nnc1-c1ccncc1	APP 5'UTR act 160.5, STAT1 act 130.2
O=C(O)c1ccccc1C(=O)Nc1ccc(Br)c2cccnc12	none
Cc1ccc(-c2csc(NC(=O)c3ccc(C)o3)n2)cc1	none
CN1CCN(c2ccccc2NC(=O)c2ccc(Br)o2)CC1	none
O=C(Nc1ccc(S(=O)(=O)Nc2ncccn2)cc1)c1cccnc1	STAT1 act 134
CCOC(=O)c1sc2nc3n(c(=O)c2c1C)CCC3	none
COc1ccc(Nc2nc(C)c3ccccc3n2)cc1	STAT1 act 134
O=C1c2ccccc2C(=O)N1CCSc1nncs1	none
O=C(NCc1ccoc1)c1ccc(NC(=O)c2ccccc2Cl)cc1	STAT3 activator 133
O=C(CCCNC(=O)/C(=C/c1ccccc1F)NC(=O)c1ccccc1)OCc1ccccc1	none
Cc1cc(NC(=O)/C=C/c2ccccc2)no1	STAT1 act 130
Cc1ccccc1NC(=O)N1CCCC(c2nc(-c3ccc(C(C)C)cc3)no2)C1 (configuration not stated)	STAT1 act 135
COc1ccc2c(c1)sc(=N)n2C	none
CCOc1cc(-c2noc(-c3cccnc3)n2)ccc1OC	none
CC1CCCC/C1=N\NC(=S)Nc1ccccc1 (configuration not stated)	APP 5'UTR act 174.9
COc1ccccc1N1C(=O)c2ccccc2NC1c1ccncc1 (configuration not stated)	none
Cc1ccc(S(=O)(=O)N(C)C)cc1NC(=O)C(C)Sc1ccccc1 (configuration not stated)	none

From PubChem
